In ChEMBL document CHEMBL3871264, “Design of a novel thiophene inhibitor of 15-lipoxygenase-1 with both anti-inflammatory and neuroprotective properties” (Eur J Med Chem, 2016):
Activity calls are given as the source filed them. The calls are words filed in the database; no cut-off is given here.

T1: Polyunsaturated fatty acid lipoxygenase ALOX15 (Homo sapiens, UniProt P16050)
T1 sequence (P16050 whole entry): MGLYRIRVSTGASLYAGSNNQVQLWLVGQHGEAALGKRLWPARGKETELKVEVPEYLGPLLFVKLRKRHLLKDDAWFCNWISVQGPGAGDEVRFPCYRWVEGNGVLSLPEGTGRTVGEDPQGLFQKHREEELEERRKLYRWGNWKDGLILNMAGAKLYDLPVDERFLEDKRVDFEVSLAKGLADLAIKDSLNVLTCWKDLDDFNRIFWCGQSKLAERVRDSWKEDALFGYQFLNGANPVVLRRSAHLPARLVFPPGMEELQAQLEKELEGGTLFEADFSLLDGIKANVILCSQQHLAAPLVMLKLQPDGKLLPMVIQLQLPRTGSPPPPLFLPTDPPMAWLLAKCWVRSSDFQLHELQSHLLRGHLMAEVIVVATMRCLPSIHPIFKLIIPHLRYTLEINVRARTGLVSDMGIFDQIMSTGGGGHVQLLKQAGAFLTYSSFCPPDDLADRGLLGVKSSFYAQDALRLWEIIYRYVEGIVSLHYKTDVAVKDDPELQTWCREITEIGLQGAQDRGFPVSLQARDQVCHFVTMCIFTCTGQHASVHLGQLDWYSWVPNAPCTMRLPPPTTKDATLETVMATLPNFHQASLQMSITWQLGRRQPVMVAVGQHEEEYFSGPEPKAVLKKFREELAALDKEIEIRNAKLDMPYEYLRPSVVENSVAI

T2: Polyunsaturated fatty acid lipoxygenase ALOX15 (Mus musculus) (UniProt P39654)
T2 sequence (whole entry): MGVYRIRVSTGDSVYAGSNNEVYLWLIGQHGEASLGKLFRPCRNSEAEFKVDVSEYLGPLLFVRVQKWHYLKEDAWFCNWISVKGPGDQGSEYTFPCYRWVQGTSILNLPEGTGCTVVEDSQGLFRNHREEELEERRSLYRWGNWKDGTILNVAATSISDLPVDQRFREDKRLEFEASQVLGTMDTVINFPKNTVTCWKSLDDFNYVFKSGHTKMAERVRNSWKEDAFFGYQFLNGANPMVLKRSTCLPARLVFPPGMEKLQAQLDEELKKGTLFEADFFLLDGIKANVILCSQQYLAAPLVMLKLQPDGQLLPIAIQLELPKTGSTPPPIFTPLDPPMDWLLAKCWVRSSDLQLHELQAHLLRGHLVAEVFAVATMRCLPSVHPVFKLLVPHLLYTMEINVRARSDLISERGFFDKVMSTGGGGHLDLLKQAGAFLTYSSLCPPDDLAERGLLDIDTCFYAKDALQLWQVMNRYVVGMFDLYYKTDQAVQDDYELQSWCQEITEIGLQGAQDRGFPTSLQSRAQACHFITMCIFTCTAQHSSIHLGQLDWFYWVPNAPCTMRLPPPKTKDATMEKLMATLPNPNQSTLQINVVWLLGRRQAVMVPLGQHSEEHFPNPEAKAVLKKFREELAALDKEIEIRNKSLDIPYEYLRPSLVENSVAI


Experiments:
[1] = target: T1, Polyunsaturated fatty acid lipoxygenase ALOX15; assay: Inhibition of human 15-LOX-1 assessed as reduction in conversion of linoleic acid to 13(S)-HpODE incubated for 10 mins followed by linoleic acid addition by UV-absorbance analysis
[2] = target: T2, Polyunsaturated fatty acid lipoxygenase ALOX15 (Mus musculus); assay: Inhibition of 15-LOX-1 in mouse HT22 cells assessed as inhibition of glutamate-induced lipid peroxidation at 1 uM incubated for 14 to 16 hrs by BODIPY 581/591 C11 staining based FACS analysis; format: cell-based; conditions: HT-22
How it was run: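 HT-22 cells were seeded at 5x10^4 per well and incubated overnight. They were then exposed to 4 mM glutamate in DMEM/10% FCS, with or without 10 µM test inhibitor or 1 µM PD146176, for 6-7 h or 14-16 h. Cells were stained with BODIPY 581/591 C11 at 2 µM final for 1 h at 37 °C. The red-to-green fluorescence shift was read by flow cytometry (488 nm excitation). At least 3 experiments were run, each in triplicate.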

[3] = target: T2, Polyunsaturated fatty acid lipoxygenase ALOX15 (Mus musculus); assay: Inhibition of 15-LOX-1 in mouse HT22 cells assessed as protection against glutamate-induced cell death by measuring increase in cell viability at 1 uM cotreated with glutamate measured for 16 to 20 hrs by MTT assay; format: cell-based; conditions: HT-22, in the assay text read “14 to 16 hrs” for “16 to 20 hrs”
How it was run: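 HT-22 cells were seeded at 8x10^3 per well and incubated overnight. They were challenged with 4 mM glutamate in DMEM/10% FCS. Inhibitor was given either with glutamate (1-20 µM; PD146176 at 1 µM) or added at 5 or 10 µM 2, 4, 6 or 8 h after glutamate. After 14-16 h, MTT was added at 0.5 mg/mL for 1 h at 37 °C. Formazan was dissolved in DMSO and read at 570 nm minus 630 nm background, expressed relative to control. Three experiments were run with 6-8 replicates each.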

[4] = target: T2, Polyunsaturated fatty acid lipoxygenase ALOX15 (Mus musculus); assay: Inhibition of 15-LOX-1 in mouse HT22 cells assessed as protection against glutamate-induced cell impedance at 1 uM cotreated with glutamate up to 16 hrs by real time cell viability assay; format: cell-based; conditions: HT-22
How it was run: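 HT-22 cells were seeded at 8x10^3 per well, incubated overnight, then given 4 mM glutamate. Inhibitor was either co-applied (1-20 µM; PD146176 at 1 µM) or added at 10 µM 2, 4, 6 or 8 h after glutamate. Impedance was recorded in real time for 16-20 h, with cell index normalized just before glutamate addition.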

[5] = compound: CCCCNC(=O)c1cc(-c2ccccc2)sc1N; assay: Competitive inhibition of human 15-LOX-1 assessed as apparent Km at 5 uM by Lineweaver-Burk plot analysis (reference value: 9.1 +/- 3.4 microM)
How it was run: (§1)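 Purified enzyme activity was read as UV absorbance at 234 nm of the product formed from linoleic acid substrate, in 96-well format. Substrate-dependence runs were done with and without inhibitor. Apparent Km and Vmax were derived from Lineweaver-Burk plots.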

[6] = compound: CCCCNC(=O)c1cc(-c2ccccc2)sc1N; assay: Competitive inhibition of human 15-LOX-1 assessed as apparent Km at 15 uM by Lineweaver-Burk plot analysis (reference value: 9.1 +/- 3.4 microM); how it was run: as §1

| Molecule | IC50 [1] [µM] | also measured |
| --- | --- | --- |
| CCCCNC(=O)c1c(N)sc(-c2ccc(Cl)cc2)c1CCCC | > 50 | – |
| CCCCNC(=O)c1cc(-c2ccc(Cl)cc2)sc1N | 50 to 519 | – |
| CCCCNC(=O)c1c(N)sc(-c2ccccc2)c1C | > 50 | – |
| CCCCNC(=O)c1cc(C)sc1N | 50 to 354 | – |
| Nc1sc(-c2ccccc2)cc1C(=O)NCCCCc1ccccc1 | 50 to 81.7 | – |
| CCCCN(CCCC)C(=O)c1cc(-c2ccccc2)sc1N | 50 to 152 | – |
| c1ccc2c(c1)SCc1c-2[nH]c2ccccc12 | – | inhibition [2]: Active; inhibition [3]: Active; inhibition [4]: Active |
| CCCCNC(=O)c1c(N)sc(-c2ccccc2)c1CCCC | > 50 | – |
| CCCCNC(=O)c1cc(Cc2ccccc2)sc1N | 50 to 115 | – |
| Polyunsaturated fatty acid lipoxygenase ALOX15 (Homo sapiens), P16050 (protein) MGLYRIRVSTGASLYAGSNNQVQLWLVGQHGEAALGKRLWPARGKETELKVEVPEYLGPLLFVKLRKRHLLKDDAWFCNWISVQGPGAGDEVRFPCYRWVEGNGVLSLPEGTGRTVGEDPQGLFQKHREEELEERRKLYRWGNWKDGLILNMAGAKLYDLPVDERFLEDKRVDFEVSLAKGLADLAIKDSLNVLTCWKDLDDFNRIFWCGQSKLAERVRDSWKEDALFGYQFLNGANPVVLRRSAHLPARLVFPPGMEELQAQLEKELEGGTLFEADFSLLDGIKANVILCSQQHLAAPLVMLKLQPDGKLLPMVIQLQLPRTGSPPPPLFLPTDPPMAWLLAKCWVRSSDFQLHELQSHLLRGHLMAEVIVVATMRCLPSIHPIFKLIIPHLRYTLEINVRARTGLVSDMGIFDQIMSTGGGGHVQLLKQAGAFLTYSSFCPPDDLADRGLLGVKSSFYAQDALRLWEIIYRYVEGIVSLHYKTDVAVKDDPELQTWCREITEIGLQGAQDRGFPVSLQARDQVCHFVTMCIFTCTGQHASVHLGQLDWYSWVPNAPCTMRLPPPTTKDATLETVMATLPNFHQASLQMSITWQLGRRQPVMVAVGQHEEEYFSGPEPKAVLKKFREELAALDKEIEIRNAKLDMPYEYLRPSVVENSVAI | – | Km [5]: 14.2 µM; Km [6]: 38.2 µM |

More lines, main results first:

| IC50 [1] [µM] | Molecule | also measured |
| --- | --- | --- |
| 50 to 71.1 | CCCCNC(=O)c1cc(-c2ccc(Br)cc2)sc1N | – |
| 50 to 61.4 | CCCCCc1cc(C(=O)NCCCC)c(N)s1 | – |
| 50 to 65.4 | CCCCNC(=O)c1cc(CCC)sc1N | – |
| 50 to 67.3 | CCCCn1c(=O)[nH]c2sc(-c3ccccc3)cc2c1=O | – |
| 50 to 65.3 | CCCCNC(=O)c1cc(CC)sc1N | – |
